# pIC50: −log10 of the molar value. Activity calls are given as the source filed them. The rule behind the calls is not given here.
# Key:
# [1] = Drug uptake in cynomolgus monkey cerebellum at 215 MBq, iv measured for 90 mins by PET analysis; assay type: ADME, organism-based, Macaca fascicularis; conditions: in vivo, 1.5 h
# Method in brief: (§1)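 Male cynomolgus monkeys (n=2, 5–6 years) were fasted overnight and given ketamine 10 mg/kg IM plus glycopyrrolate 0.01 mg/kg IM. They were intubated and maintained under isoflurane (1.5−2.0% in O2). The radiotracer was given as an IV saphenous bolus targeting 37 MBq/kg. A 57Co transmission scan provided attenuation/scatter correction. A 90 min dynamic acquisition was binned into 16 frames (5×1, 5×5, 6×10 min).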
# [2] = Drug uptake in cynomolgus monkey caudate nucleus at 215 MBq, iv measured for 90 mins by PET analysis; assay type: ADME, organism-based, Macaca fascicularis; conditions: in vivo, 1.5 h; method in brief: as §1
# [3] = Drug uptake in cynomolgus monkey skull at 215 MBq, iv measured for 90 mins by PET analysis; assay type: ADME, organism-based, Macaca fascicularis; conditions: in vivo, 1.5 h; method in brief: as §1
# Putamen = experiment: Drug uptake in cynomolgus monkey putamen at 215 MBq, iv measured for 90 mins by PET analysis; assay type: ADME, organism-based, Macaca fascicularis; conditions: in vivo, 1.5 h; method in brief: as §1
# [4] = Ratio of total drug level in brain to plasma in Wistar Han rat at 1 mg/kg, iv after 2 hrs; assay type: ADME, organism-based; design: dose 1 mg/kg, route intravenous
# Method in brief: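 Wistar-Han rats received a single 1 mg/kg IV dose. Total drug levels in brain and plasma were determined from pharmacokinetics over 0−2 h post-dose and expressed as a ratio.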
# [5] = Fraction unbound in human plasma; assay type: ADME, cell-free
# [6] = Fraction unbound in rat plasma; assay type: ADME, cell-free
# [7] = Fraction unbound in rat brain; assay type: ADME, tissue-based
# [8] = Apparent permeability across apical to basolateral side in dog RRCK cells; assay type: ADME, cell-based, Canis lupus familiaris, MDCKII-LE; conditions: MDCK
# Cynomolgus monkey = experiment: Binding affinity to PDE2A in cynomolgus monkey striatum at 215 MBq, iv measured for 90 mins by PET analysis; assay type: functional, organism-based; conditions: Macaca fascicularis, 215 M, tested as the 18F-labelled form
# Method in brief: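 Two male cynomolgus monkeys, 5–6 years old, were fasted overnight and premedicated with ketamine (10 mg/kg IM) and glycopyrrolate (0.01 mg/kg IM). They were then intubated and kept under isoflurane (1.5−2.0% in oxygen). Tracer was an IV bolus via the saphenous vein, targeting 37 MBq/kg. A 90 min dynamic scan followed. Striatal binding potential was derived by a simplified reference tissue model, with cerebellum as the reference region.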
# [9] = biological target: cAMP and cAMP-inhibited cGMP 3',5'-cyclic phosphodiesterase 10A (Homo sapiens, UniProt Q9Y233); experiment: Inhibition of PDE10A (unknown origin)
# Chain of cAMP and cAMP-inhibited cGMP 3',5'-cyclic phosphodiesterase 10A (Q9Y233 whole entry): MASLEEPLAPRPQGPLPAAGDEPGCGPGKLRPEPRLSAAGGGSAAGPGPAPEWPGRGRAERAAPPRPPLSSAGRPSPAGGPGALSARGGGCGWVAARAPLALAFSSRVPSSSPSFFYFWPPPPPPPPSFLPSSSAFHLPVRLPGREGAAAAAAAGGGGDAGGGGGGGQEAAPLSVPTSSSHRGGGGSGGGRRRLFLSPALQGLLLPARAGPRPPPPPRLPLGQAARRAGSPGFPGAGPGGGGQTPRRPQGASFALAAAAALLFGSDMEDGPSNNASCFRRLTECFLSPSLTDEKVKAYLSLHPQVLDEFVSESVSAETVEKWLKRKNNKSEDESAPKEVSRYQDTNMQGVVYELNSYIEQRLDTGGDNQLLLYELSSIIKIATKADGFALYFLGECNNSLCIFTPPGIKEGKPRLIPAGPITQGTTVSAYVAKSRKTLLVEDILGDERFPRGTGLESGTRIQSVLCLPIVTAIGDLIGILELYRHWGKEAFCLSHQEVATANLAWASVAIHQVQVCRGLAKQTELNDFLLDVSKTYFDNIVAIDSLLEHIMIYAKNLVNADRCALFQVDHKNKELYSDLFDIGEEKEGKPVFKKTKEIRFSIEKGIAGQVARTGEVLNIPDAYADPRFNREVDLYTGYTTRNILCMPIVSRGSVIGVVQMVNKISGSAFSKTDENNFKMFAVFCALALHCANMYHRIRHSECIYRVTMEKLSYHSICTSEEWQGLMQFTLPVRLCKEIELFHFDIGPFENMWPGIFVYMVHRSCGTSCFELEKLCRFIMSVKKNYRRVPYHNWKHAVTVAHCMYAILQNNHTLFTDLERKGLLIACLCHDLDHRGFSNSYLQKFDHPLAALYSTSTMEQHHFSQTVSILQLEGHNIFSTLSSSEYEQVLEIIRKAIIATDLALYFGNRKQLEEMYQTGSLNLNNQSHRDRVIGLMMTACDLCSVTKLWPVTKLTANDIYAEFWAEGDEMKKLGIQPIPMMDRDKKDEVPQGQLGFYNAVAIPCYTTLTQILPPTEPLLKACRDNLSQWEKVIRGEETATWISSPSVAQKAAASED
# [10] = biological target: High affinity cAMP-specific and IBMX-insensitive 3',5'-cyclic phosphodiesterase 8B (Homo sapiens, UniProt O95263); experiment: Inhibition of PDE8B (unknown origin)
# Chain of High affinity cAMP-specific and IBMX-insensitive 3',5'-cyclic phosphodiesterase 8B (O95263 whole entry): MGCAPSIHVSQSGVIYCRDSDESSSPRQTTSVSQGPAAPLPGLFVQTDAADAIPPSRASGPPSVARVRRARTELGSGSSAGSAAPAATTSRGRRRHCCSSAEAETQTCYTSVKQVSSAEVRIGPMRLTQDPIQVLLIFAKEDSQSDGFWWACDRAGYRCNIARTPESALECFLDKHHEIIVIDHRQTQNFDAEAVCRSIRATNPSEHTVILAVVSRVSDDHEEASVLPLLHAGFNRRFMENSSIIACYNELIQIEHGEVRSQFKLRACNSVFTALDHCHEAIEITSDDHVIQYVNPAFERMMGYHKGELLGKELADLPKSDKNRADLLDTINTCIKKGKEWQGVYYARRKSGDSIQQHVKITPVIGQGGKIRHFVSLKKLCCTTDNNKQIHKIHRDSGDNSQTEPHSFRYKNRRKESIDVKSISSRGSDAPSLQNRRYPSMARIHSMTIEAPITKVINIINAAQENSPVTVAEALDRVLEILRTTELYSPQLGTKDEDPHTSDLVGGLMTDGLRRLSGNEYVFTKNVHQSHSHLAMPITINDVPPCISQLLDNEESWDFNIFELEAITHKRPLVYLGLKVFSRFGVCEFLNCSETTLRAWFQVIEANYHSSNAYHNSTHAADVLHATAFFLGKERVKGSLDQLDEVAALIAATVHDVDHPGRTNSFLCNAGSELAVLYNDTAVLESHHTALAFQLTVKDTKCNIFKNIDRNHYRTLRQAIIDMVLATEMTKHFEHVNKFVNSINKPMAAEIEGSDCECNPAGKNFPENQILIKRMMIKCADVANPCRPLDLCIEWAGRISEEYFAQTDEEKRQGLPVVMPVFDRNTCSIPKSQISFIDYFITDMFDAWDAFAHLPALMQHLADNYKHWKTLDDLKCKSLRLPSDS
# [11] = biological target: High affinity cGMP-specific 3',5'-cyclic phosphodiesterase 9A (Homo sapiens, UniProt O76083); experiment: Inhibition of PDE9A (unknown origin)
# Chain of High affinity cGMP-specific 3',5'-cyclic phosphodiesterase 9A (O76083 whole entry): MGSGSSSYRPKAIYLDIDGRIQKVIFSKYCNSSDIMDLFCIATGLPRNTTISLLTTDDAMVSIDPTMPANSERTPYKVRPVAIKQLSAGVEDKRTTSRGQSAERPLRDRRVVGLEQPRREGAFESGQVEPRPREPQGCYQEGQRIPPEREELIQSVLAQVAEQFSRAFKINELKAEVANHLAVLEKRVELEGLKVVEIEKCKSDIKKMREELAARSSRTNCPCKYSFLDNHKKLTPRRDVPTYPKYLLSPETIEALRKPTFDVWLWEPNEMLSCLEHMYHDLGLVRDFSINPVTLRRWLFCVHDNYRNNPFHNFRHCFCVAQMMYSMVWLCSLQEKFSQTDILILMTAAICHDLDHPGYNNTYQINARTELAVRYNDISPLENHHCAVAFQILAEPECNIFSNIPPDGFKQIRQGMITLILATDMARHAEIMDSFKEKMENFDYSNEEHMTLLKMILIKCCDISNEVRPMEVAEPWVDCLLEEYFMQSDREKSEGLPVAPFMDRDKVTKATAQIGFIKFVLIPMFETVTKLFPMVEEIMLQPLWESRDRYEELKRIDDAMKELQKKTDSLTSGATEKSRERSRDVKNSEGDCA
# [12] = biological target: 3',5'-cyclic-AMP phosphodiesterase 7B (Homo sapiens, UniProt Q9NP56); experiment: Inhibition of PDE7B (unknown origin)
# [13] = biological target: cGMP-specific 3',5'-cyclic phosphodiesterase (Homo sapiens, UniProt O76074); experiment: Inhibition of PDE5A (unknown origin)
# [14] = biological target: 3',5'-cyclic-AMP phosphodiesterase 4D (Homo sapiens, UniProt Q08499); experiment: Inhibition of PDE4D (unknown origin)
# Chain of 3',5'-cyclic-AMP phosphodiesterase 4D (Q08499 whole entry): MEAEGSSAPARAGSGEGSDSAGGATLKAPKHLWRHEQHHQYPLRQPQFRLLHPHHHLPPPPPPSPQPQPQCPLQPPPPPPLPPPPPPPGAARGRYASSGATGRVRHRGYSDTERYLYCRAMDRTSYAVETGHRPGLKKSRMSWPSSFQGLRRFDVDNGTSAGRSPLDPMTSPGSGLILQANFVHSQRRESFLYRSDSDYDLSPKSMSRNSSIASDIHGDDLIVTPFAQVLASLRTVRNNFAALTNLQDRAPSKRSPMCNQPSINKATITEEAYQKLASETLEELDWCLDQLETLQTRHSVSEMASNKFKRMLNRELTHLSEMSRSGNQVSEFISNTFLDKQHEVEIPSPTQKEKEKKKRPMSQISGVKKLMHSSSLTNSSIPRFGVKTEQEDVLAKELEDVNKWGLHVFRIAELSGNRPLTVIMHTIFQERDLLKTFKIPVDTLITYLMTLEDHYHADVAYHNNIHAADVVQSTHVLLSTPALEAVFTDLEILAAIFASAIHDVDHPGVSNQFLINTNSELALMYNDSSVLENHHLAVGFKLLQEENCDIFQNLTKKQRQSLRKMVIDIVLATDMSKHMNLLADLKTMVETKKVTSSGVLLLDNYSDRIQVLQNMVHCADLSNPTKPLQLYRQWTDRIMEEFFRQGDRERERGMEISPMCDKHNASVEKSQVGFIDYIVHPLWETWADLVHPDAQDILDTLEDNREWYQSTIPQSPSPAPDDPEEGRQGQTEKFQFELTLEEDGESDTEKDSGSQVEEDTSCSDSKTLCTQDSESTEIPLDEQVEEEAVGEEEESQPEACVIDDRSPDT
# [15] = biological target: cGMP-inhibited 3',5'-cyclic phosphodiesterase 3A (Homo sapiens, UniProt Q14432); experiment: Inhibition of PDE3A (unknown origin)
# Chain of cGMP-inhibited 3',5'-cyclic phosphodiesterase 3A (Q14432 whole entry): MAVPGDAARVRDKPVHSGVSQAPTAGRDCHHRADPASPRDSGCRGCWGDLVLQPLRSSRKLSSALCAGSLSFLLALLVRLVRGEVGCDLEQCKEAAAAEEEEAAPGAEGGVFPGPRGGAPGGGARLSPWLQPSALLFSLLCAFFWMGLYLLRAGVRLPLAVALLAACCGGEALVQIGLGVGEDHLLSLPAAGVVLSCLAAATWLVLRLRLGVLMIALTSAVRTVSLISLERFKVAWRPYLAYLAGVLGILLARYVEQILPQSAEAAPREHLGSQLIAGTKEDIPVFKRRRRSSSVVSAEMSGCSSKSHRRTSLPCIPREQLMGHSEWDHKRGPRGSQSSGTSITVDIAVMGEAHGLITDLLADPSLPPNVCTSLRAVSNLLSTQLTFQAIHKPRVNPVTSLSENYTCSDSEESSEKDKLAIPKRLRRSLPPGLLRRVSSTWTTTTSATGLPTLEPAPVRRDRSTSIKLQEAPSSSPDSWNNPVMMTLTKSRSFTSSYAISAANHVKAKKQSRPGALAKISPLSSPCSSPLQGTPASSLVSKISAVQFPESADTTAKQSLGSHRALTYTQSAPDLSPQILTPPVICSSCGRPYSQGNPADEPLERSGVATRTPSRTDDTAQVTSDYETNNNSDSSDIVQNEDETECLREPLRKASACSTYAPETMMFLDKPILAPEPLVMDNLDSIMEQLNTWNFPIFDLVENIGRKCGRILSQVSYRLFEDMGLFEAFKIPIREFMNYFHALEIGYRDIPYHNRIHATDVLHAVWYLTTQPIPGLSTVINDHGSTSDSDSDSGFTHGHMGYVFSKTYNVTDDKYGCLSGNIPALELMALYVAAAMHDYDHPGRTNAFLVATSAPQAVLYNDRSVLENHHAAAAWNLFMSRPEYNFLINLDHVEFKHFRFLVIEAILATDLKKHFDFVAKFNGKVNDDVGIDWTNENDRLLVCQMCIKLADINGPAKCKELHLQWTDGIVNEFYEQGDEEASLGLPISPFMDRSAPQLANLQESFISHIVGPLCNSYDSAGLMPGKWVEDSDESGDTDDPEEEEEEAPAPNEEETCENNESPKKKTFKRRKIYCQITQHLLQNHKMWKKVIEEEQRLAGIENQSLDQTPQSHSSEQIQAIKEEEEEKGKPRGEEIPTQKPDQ
# [16] = biological target: Dual specificity calcium/calmodulin-dependent 3',5'-cyclic nucleotide phosphodiesterase 1B (Homo sapiens, UniProt Q01064); experiment: Inhibition of PDE1B (unknown origin)
# Chain of Dual specificity calcium/calmodulin-dependent 3',5'-cyclic nucleotide phosphodiesterase 1B (Q01064 whole entry): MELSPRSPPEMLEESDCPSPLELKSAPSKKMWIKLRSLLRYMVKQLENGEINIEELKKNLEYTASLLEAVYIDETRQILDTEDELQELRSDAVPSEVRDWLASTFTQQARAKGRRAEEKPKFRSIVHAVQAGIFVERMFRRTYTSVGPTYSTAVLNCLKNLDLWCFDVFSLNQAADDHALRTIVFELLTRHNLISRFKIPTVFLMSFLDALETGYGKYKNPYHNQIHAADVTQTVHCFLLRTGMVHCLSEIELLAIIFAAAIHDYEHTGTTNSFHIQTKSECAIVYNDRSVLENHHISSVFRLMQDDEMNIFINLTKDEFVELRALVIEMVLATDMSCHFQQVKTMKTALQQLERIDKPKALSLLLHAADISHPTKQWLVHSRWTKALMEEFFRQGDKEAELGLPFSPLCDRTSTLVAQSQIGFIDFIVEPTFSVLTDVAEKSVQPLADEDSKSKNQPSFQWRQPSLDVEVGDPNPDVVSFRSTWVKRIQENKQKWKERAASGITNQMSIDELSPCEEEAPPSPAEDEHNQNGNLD
# [17] = biological target: cGMP-dependent 3',5'-cyclic phosphodiesterase (Homo sapiens, UniProt O00408); experiment: Inhibition of full length recombinant human PDE2A expressed in Sf21 cells using [3H]-cGMP as substrate by scintillation proximity assay
smiles,measurement,setting,value
Cc1nc(-c2cnn(C)c2-c2ccc(C(F)(F)F)cc2)c2c(N3CC([18F])C3)ncnn12,Drug uptake,[1],Active
same,Drug uptake,[2],Active
same,Drug uptake,[3],Not Active
same,Drug uptake,Putamen,Active
COc1ccc(-c2c(-c3nc(C)n4ncnc(N5CCC5)c34)cnn2C)c(C)c1,Kp at 2 h,"[4]; Wistar Han, brain and plasma, read-out: BPR",0.34
same,fraction unbound,[5],0.23
same,fraction unbound,[6],0.29
same,fraction unbound,[7],0.17
same,Papp A→B,[8],42 ×10⁻⁶ cm/s
Cn1ncc(-c2nn(C)c3ncnc(N4CCC4)c23)c1-c1ccc(C(F)(F)F)cc1,Papp A→B,[8],21.5 ×10⁻⁶ cm/s
Cc1nc(-c2cnn(C)c2-c2ccc(C(F)(F)F)cc2)c2c(N3CC(F)C3)ncnn12,Activity,Cynomolgus monkey,Active
same,pIC50,[9],5.41
same,pIC50,[10],< 5.00
same,pIC50,[11],< 5.00
same,pIC50,[12],4.92
same,pIC50,[13],4.59
same,pIC50,[14],< 4.52
same,pIC50,[15],< 4.52
same,pIC50,[16],< 4.52
same,BPR,"[4]; brain, 2 h",1.56
same,fraction unbound,[5],0.17
same,fraction unbound,[6],0.24
same,fraction unbound,[7],0.077
same,pIC50,[17],9.28
same,Papp A→B,[8],21 ×10⁻⁶ cm/s

# — ChEMBL document CHEMBL2380216, “Design and selection parameters to accelerate the discovery of novel central nervous system positron emission tomography (PET) ligands and their application in the development of a novel phosphodiesterase 2A PET ligand” (J Med Chem, 2013)
